Assay results published in ChEMBL document CHEMBL1134844 (J Med Chem, 2001).

Experiments:
Cavia porcellus [1] = species on record: Cavia porcellus; experiment: Ability to inhibit [125I]- albumin extravasation into dura following electrical stimulation of trigeminal ganglion of Guinea pig; assay type: functional
Outline: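 Pentobarbitone-anaesthetised (50 mg/kg ip), ventilated guinea pigs kept at 37 °C; single jugular iv bolus of 0.01, 0.03 or 0.1 µg/kg or saline vehicle. 5 min later, [125I]BSA 50 µCi/kg iv. After another 5 min, one trigeminal ganglion was stimulated for 5 min (5 pulses/s, 5 ms, 1.2 mA). Dura gamma-counted as cpm/mg wet weight; stimulated/unstimulated ratio, mean ± SEM; vehicle controls run daily.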

[2] = molecular target: 5-hydroxytryptamine receptor 1D (Homo sapiens, UniProt P28221); experiment: Binding affinity in CHO-K1 cells transfected with human 5-hydroxytryptamine 1D receptor; assay type: cell-based
Outline: (§1)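 Competition binding on CHO-K1 cells stably transfected with human recombinant 5HT1D, 5HT1F or 5HT1A receptors; reported as pIC50, means of duplicates.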

Oryctolagus cuniculus [3] = species on record: Oryctolagus cuniculus; experiment: Binding affinity towards rabbit saphenous vein value in parenthesis represents intrinsic activity for RbSv;(1 for 5-HT); assay type: functional
[4] = molecular target: 5-hydroxytryptamine receptor 1B (Homo sapiens, UniProt P28222); experiment: Binding affinity in CHO-K1 cells transfected with human recombinant 5-hydroxytryptamine 1B receptor; assay type: cell-based
Oryctolagus cuniculus [5] = species on record: Oryctolagus cuniculus; experiment: (§2) Relative binding affinity in rabbit saphenous vein functional assay compared to 5-HT; settings: read-out: pA2 (converted)
[6] = molecular target: T1, 5-hydroxytryptamine receptor 1F (Homo sapiens, UniProt P30939); experiment: Binding affinity towards human recombinant 5-hydroxytryptamine 1F receptor; outline: as §1
T1 sequence (P30939 whole entry): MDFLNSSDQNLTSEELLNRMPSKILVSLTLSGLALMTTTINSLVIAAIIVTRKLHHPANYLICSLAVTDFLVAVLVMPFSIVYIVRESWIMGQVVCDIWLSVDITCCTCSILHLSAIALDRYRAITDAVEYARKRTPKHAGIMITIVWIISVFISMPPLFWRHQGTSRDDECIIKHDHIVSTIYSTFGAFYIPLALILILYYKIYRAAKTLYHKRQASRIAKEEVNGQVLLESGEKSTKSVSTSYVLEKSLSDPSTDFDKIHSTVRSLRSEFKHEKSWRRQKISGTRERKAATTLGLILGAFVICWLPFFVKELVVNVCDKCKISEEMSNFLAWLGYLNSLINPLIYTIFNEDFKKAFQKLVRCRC

[7] = Plasma clearance in rat; assay type: ADME, organism-based
[8] = Volume distribution in rat; assay type: ADME, organism-based; settings: in vivo
[9] = molecular target: T2, 5-hydroxytryptamine receptor 1A (Homo sapiens, UniProt P08908); experiment: binding affinity towards human recombinant 5-hydroxytryptamine 1A receptor; outline: as §1
T2 sequence (P08908 whole entry): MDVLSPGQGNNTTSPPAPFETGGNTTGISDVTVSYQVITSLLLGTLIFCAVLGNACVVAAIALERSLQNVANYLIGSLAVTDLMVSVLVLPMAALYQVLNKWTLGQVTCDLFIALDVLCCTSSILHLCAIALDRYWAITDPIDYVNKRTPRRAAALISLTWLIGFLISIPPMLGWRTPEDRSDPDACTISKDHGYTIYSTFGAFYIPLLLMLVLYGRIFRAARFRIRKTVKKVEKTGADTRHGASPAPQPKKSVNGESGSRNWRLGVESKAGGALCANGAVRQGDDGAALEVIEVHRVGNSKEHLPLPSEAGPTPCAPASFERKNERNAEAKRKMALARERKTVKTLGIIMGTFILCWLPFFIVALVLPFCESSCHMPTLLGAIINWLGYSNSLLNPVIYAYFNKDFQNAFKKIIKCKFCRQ

[10] = Oral bioavailability in human; assay type: ADME, organism-based; settings: in vivo
[11] = Oral bioavailability in rat; assay type: ADME, organism-based; settings: in vivo
Cavia porcellus [12] = species on record: Cavia porcellus; experiment: Ability to inhibit [125I]- albumin extravasation into dura following electrical stimulation of trigeminal ganglion; assay type: functional
Outline: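 Anesthetized guinea pigs (pentobarbitone 50 mg/kg ip, 37 °C, ventilated) got a single iv jugular bolus (0.01, 0.03 or 0.1 µg/kg; vehicle 0.9% saline). 5 min later 50 µCi/kg [125I]BSA iv; after another 5 min, unilateral trigeminal ganglion stimulation for 5 min (5 pulses/s, 5 ms, 1.2 mA). Dural cpm/mg wet weight was expressed as stimulated/unstimulated ratio, mean ± SEM.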

[13] = Beta phase half life was determined in rat; assay type: ADME, organism-based; settings: in vivo
Oryctolagus cuniculus [14] = species on record: Oryctolagus cuniculus; experiment: as §2
Oryctolagus cuniculus [15] = species on record: Oryctolagus cuniculus; settings: Saphenous vein

Sequence of 5-hydroxytryptamine receptor 1B (P28222 whole entry): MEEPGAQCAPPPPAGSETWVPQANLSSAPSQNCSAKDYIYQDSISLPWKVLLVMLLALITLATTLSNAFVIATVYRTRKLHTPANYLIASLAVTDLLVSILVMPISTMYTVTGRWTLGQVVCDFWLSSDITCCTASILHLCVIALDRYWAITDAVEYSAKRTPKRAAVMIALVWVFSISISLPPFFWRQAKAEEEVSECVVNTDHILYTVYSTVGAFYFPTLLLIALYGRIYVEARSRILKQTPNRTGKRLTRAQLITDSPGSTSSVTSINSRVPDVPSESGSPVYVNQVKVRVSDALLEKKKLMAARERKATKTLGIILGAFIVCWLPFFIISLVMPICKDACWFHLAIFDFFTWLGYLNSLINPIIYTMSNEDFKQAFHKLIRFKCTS
Sequence of 5-hydroxytryptamine receptor 1D (P28221 whole entry): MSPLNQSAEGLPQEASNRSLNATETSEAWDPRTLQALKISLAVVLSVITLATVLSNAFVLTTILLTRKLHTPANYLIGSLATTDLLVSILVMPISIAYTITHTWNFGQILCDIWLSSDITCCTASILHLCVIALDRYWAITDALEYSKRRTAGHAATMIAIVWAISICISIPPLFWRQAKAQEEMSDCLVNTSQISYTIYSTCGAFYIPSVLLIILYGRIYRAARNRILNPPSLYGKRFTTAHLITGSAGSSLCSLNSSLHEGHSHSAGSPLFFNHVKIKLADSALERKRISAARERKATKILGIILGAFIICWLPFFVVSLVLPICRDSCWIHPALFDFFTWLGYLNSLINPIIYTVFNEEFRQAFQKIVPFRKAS

Compound	IC50 [2]	IC50 [4]	Kb (Oryctolagus cuniculus [5])	pA50 (Oryctolagus cuniculus [14])	also measured
CNS(=O)(=O)Cc1ccc2[nH]cc(C[C@H]3CCCN3C)c2c1	7.24 nM	14.5 nM			ED50 (Cavia porcellus [1]): 0.0001 mg/kg; pA50 (Oryctolagus cuniculus [3]): 6.33
CN(C)[C@H]1C[C@H](c2c[nH]c3ccc(C(=O)NCc4ccccc4)cc32)C1	141 nM	316 nM	1260 nM		
CN(C)[C@H]1C[C@H](c2c[nH]c3ccc(CCN4C(=O)NC(C)(C)C4=O)cc32)C1	1480 nM	1200 nM	891 nM		
CN(C)[C@H]1C[C@H](c2c[nH]c3ccc(CC4COC(=O)N4)cc32)C1 (stereo in doubt; 1) [listing 1 of 2 here]	15.8 nM	112 nM			IC50 [6]: 363 nM; clearance [7]: 40 mL/min/kg; Vd [8]: 2.6 L/kg; IC50 [9]: 3.55 µM; bioavailability [10]: 41%; bioavailability [11]: 35%; ED50 (Cavia porcellus [12]): ~0.01 µg/kg; half-life [13]: 84 min
CN1C(=O)OCC1Cc1ccc2[nH]cc([C@H]3C[C@H](N(C)C)C3)c2c1 (stereo in doubt; 30) [listing 1 of 2 here]				5.21	
N[C@H]1C[C@H](c2c[nH]c3ccc(CC4COC(=O)N4)cc32)C1 (stereo in doubt; 23) [listing 1 of 2 here]				6.42	
CN(C)[C@H]1C[C@H](c2c[nH]c3ccc(Oc4ccccc4)cc32)C1	64.6 nM	97.7 nM	240 nM		
CN(C)[C@H]1C[C@H](c2c[nH]c3ccc(CC(=O)NCc4ccccc4)cc32)C1	339 nM	263 nM	3890 nM		
CN(C)[C@H]1C[C@H](c2c[nH]c3ccc(CCN4C(=O)CNC4=O)cc32)C1			1910 nM		
CN(C)[C@H]1C[C@H](c2c[nH]c3ccc(CC4COC(=O)N4)cc32)C1 (stereo in doubt; 1) [listing 2 of 2 here]				5.72	
CN1C(=O)OCC1Cc1ccc2[nH]cc([C@H]3C[C@H](N(C)C)C3)c2c1 (stereo in doubt; 34) [listing 1 of 2 here]	57.5 nM	97.7 nM			
Cc1noc(-c2ccc3[nH]cc([C@H]4C[C@H](N(C)C)C4)c3c2)n1	562 nM	832 nM	955 nM		
CN1C(=O)OCC1Cc1ccc2[nH]cc([C@H]3C[C@H](N(C)C)C3)c2c1 (stereo in doubt; 34) [listing 2 of 2 here]				4.85	
CN(C)[C@H]1C[C@H](Cc2c[nH]c3ccc(C[C@H]4COC(=O)N4)cc23)C1	28.8 nM	141 nM	1860 nM		
CC1(C)NC(=O)N(CCc2ccc3[nH]cc([C@H]4C[C@H](N)C4)c3c2)C1=O	501 nM	1120 nM	2690 nM		
CN(C)[C@H]1C[C@H](c2c[nH]c3ccc(CC4COC(=O)N4)cc32)C1 (stereo in doubt; 35) [listing 1 of 2 here]				5.15	
N[C@H]1C[C@H](c2c[nH]c3ccc(CC4COC(=O)N4)cc32)C1 (stereo in doubt; 23) [listing 2 of 2 here]	3.63 nM	18.2 nM			

Compound	IC50 [2]	IC50 [4]	Kb (Oryctolagus cuniculus [5])	pA50 (Oryctolagus cuniculus [14])	also measured
CNS(=O)(=O)Cc1ccc2[nH]cc(CCN(C)C)c2c1					ED50 (Cavia porcellus [1]): 0.01 mg/kg; pA50 (Oryctolagus cuniculus [15]): 6.6; bioavailability [10]: 14%
CN(C)CCc1c[nH]c2ccc(C[C@H]3COC(=O)N3)cc12 [ZOLMITRIPTAN]	2.82 nM	6.17 nM		6.8	ED50 (Cavia porcellus [1]): ~0.012 mg/kg; bioavailability [10]: 40%
CN(C)[C@H]1C[C@H](c2c[nH]c3ccc(CN4C(=O)NC(C)(C)C4=O)cc32)C1	3090 nM	3800 nM	589 nM		
CN(C)[C@H]1C[C@H](c2c[nH]c3ccc(CC4COC(=O)N4)cc32)C1 (stereo in doubt; 31) [listing 1 of 2 here]	170 nM	562 nM			
N[C@H]1C[C@H](c2c[nH]c3ccc(CC4COC(=O)N4)cc32)C1 (stereo in doubt; 24)				5.8	
CN[C@H]1C[C@H](c2c[nH]c3ccc(CC4COC(=O)N4)cc32)C1 (stereo partly specified)	7.08 nM	32.4 nM		6.18	
N[C@H]1C[C@H](c2c[nH]c3ccc(Oc4ccccc4)cc32)C1	14.5 nM	9.55 nM		< 6.5	
CNS(=O)(=O)Cc1ccc2[nH]cc([C@H]3C[C@H](N(C)C)C3)c2c1	191 nM	275 nM		5.25	
CN(C)[C@H]1C[C@H](c2c[nH]c3ccc(CN4C(=O)CNC4=O)cc32)C1	2450 nM	6310 nM	9330 nM		
CN(C)[C@H]1C[C@H](c2c[nH]c3ccc(CC(N)=O)cc32)C1	724 nM	1350 nM	16600 nM		
Cc1noc(Cc2ccc3[nH]cc([C@H]4C[C@H](N(C)C)C4)c3c2)n1	933 nM	1510 nM	7590 nM		
CN(C)[C@H]1C[C@H](c2c[nH]c3ccc(CC4COC(=O)N4)cc32)C1 (stereo in doubt; 31) [listing 2 of 2 here]				4.95	
CN(C)[C@H]1C[C@H](c2c[nH]c3ccc(CCN4C(=O)c5ccccc5C4=O)cc32)C1	195 nM	204 nM	170 nM		
CN(C)[C@H]1C[C@H](c2c[nH]c3ccc(C(N)=O)cc32)C1	14.8 nM	44.7 nM		6.25	
Cc1nc(Cc2ccc3[nH]cc([C@H]4C[C@H](N(C)C)C4)c3c2)n[nH]1	2040 nM	3890 nM	6610 nM		
CN(C)[C@H]1C[C@H](c2c[nH]c3ccc(CC4COC(=O)N4)cc32)C1 (stereo in doubt; 35) [listing 2 of 2 here]	100 nM	162 nM			
CN1C(=O)OCC1Cc1ccc2[nH]cc([C@H]3C[C@H](N(C)C)C3)c2c1 (stereo in doubt; 30) [listing 2 of 2 here]	100 nM	204 nM			
